From ChEMBL document CHEMBL3352557, “Design, synthesis and antimycobacterial activity of various 3-(4-(substitutedsulfonyl)piperazin-1-yl)benzo[d]isoxazole derivatives” (Eur J Med Chem, 2014)
Values after ≈ are worked out from the molar mass of the structure shown.

Assays:
[1] = system: Mycobacterium tuberculosis; assay: Antimycobacterial activity against Mycobacterium tuberculosis H37Rv ATCC 27294 after 7 days by MABA method; type: functional; conditions: H37Rv ATCC 27294, 168 h
Method in brief: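 Two-fold serial dilutions in Middlebrook 7H9GC medium, final 50 to 0.78 µg/mL (DMSO stocks), inoculum 2 × 10^5 CFU/mL. Incubated at 37 °C for 7 days, then 10% Tween 80 and Alamar Blue added and incubated 24 h at 37 °C. Blue read as no growth, pink as growth. MIC is the lowest concentration preventing the blue-to-pink change. Isoniazid and rifampin served as positive controls.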

[2] = Selectivity index, ratio of IC50 for mouse RAW264.7 cells to MIC for Mycobacterium tuberculosis H37Rv ATCC 27294; type: toxicity; conditions: read-out: Selectivity Index
[3] = Cytotoxicity against mouse RAW264.7 cells assessed as inhibition of cell growth at 50 ug/mL after 72 hrs by MTT assay; type: cell-based; conditions: read-out: GI
Method in brief: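 RAW 264.7 mouse macrophage line treated at 50 µg/mL for 72 h. Viability was scored by cellular reduction of MTT to a formazan product in a non-radioactive cell proliferation assay.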

RAW264.7 = assay: Cytotoxicity against mouse RAW264.7 cells assessed as inhibition of cell growth after 72 hrs by MTT assay; type: cell-based; conditions: RAW264.7, 72 h
Method in brief: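 Mouse macrophage RAW 264.7 cells exposed to compound for 72 h. Viability was read as cellular conversion of MTT to formazan using a non-radioactive cell proliferation kit, and IC50 was taken from this.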

[4] = system: Mycobacterium tuberculosis; assay: Antimycobacterial activity against Mycobacterium tuberculosis H37Rv ATCC 27294 assessed as inhibition of cell growth at 6.25 ug/mL after 7 days by MABA method; type: functional; conditions: H37Rv ATCC 27294, 168 h, read-out: GI
[5] = system: Mycobacterium tuberculosis; assay: Antimycobacterial activity against Mycobacterium tuberculosis H37Rv ATCC 27294 assessed as inhibition of cell growth at 3.125 ug/mL after 7 days by MABA method; type: functional; conditions: H37Rv ATCC 27294, 168 h, read-out: GI

Row | SMILES | MIC [1] [µg/mL] | also measured
1 | O=S(=O)(c1ccc(OC(F)(F)F)cc1)N1CCN(c2noc3cccc(Cl)c23)CC1 | 12.5 (≈ 27.1 µM) | selectivity ratio [2]: 4.74; inhibition at 72 h, 50 ug/mL [3]: 42.2%; IC50 (RAW264.7): 59.3 µg/mL (≈ 128 µM)
2 | CS(=O)(=O)N1CCN(c2noc3cc(Cl)ccc23)CC1 | > 50 | –
3 | O=S(=O)(c1ccc(OC(F)(F)F)cc1)N1CCN(c2noc3ccccc23)CC1 | > 50 | –
4 | O=[N+]([O-])c1ccc(S(=O)(=O)N2CCN(c3noc4ccccc34)CC2)cc1 | > 50 | –
5 | O=[N+]([O-])c1ccc(S(=O)(=O)N2CCN(c3noc4cccc(Cl)c34)CC2)cc1 | 50 (≈ 118 µM) | –
6 | Cc1ccc(S(=O)(=O)N2CCN(c3noc4cccc(Cl)c34)CC2)cc1 | 6.25 (≈ 15.9 µM) | selectivity ratio [2]: 18.5; inhibition of growth at 6.25 µg/mL [4]: 99%; inhibition at 72 h, 50 ug/mL [3]: 21.6%; IC50 (RAW264.7): 116 µg/mL (≈ 295 µM)
7 | Cc1ccc(S(=O)(=O)N2CCN(c3noc4c(Cl)cccc34)CC2)cc1 | > 50 | –
8 | O=S(=O)(c1ccccc1)N1CCN(c2noc3ccccc23)CC1 | 3.12 (≈ 9.09 µM) | selectivity ratio [2]: 137; inhibition of growth at 3.125 µg/mL [5]: 99%; inhibition at 72 h, 50 ug/mL [3]: 5.82%; IC50 (RAW264.7): 430 µg/mL (≈ 1250 µM)
9 | O=S(=O)(c1ccccc1)N1CCN(c2noc3cccc(Cl)c23)CC1 | 25 (≈ 66.2 µM) | –
10 | O=S(=O)(c1ccc(Br)cc1)N1CCN(c2noc3ccccc23)CC1 | 50 (≈ 118 µM) | –
11 | Clc1cccc2c(N3CCNCC3)noc12 | 25 (≈ 105 µM) | –
12 | O=[N+]([O-])c1ccc(S(=O)(=O)N2CCN(c3noc4c(Cl)cccc34)CC2)cc1 | 50 (≈ 118 µM) | –
13 | c1ccc2c(N3CCNCC3)noc2c1 | 6.25 (≈ 30.8 µM) | selectivity ratio [2]: 10.8; inhibition at 72 h, 50 ug/mL [3]: 36.8%; IC50 (RAW264.7): 67.9 µg/mL (≈ 334 µM)
14 | O=S(=O)(c1ccc(Br)cc1)N1CCN(c2noc3c(Cl)cccc23)CC1 | 25 (≈ 54.7 µM) | –
15 | O=S(=O)(c1ccc(Br)cc1)N1CCN(c2noc3cc(Cl)ccc23)CC1 | > 50 | –
16 | CO[C@H]1/C=C/O[C@@]2(C)Oc3c(C)c(O)c4c(O)c(c(/C=N/N5CCN(C)CC5)c(O)c4c3C2=O)NC(=O)/C(C)=C\C=C\[C@H](C)[C@H](O)[C@@H](C)[C@@H](O)[C@@H](C)[C@H](OC(C)=O)[C@@H]1C [RIFAMPIN] | 1 (≈ 1.22 µM) | –
17 | O=S(=O)(c1ccc(OC(F)(F)F)cc1)N1CCN(c2noc3cc(Cl)ccc23)CC1 | 12.5 (≈ 27.1 µM) | selectivity ratio [2]: 11; inhibition at 72 h, 50 ug/mL [3]: 18.1%; IC50 (RAW264.7): 138 µg/mL (≈ 299 µM)
18 | CS(=O)(=O)N1CCN(c2noc3cccc(Cl)c23)CC1 | > 50 | –
19 | Clc1cccc2onc(N3CCNCC3)c12 | 25 (≈ 105 µM) | –
20 | O=S(=O)(c1ccccc1)N1CCN(c2noc3c(Cl)cccc23)CC1 | 25 (≈ 66.2 µM) | –
21 | CS(=O)(=O)N1CCN(c2noc3ccccc23)CC1 | 12.5 (≈ 44.4 µM) | selectivity ratio [2]: 7.03; inhibition at 72 h, 50 ug/mL [3]: 28.4%; IC50 (RAW264.7): 88 µg/mL (≈ 313 µM)
22 | Cc1ccc(S(=O)(=O)N2CCN(c3noc4cc(Cl)ccc34)CC2)cc1 | > 50 | –
23 | Cc1ccc(S(=O)(=O)N2CCN(c3noc4ccccc34)CC2)cc1 | 50 (≈ 140 µM) | –
24 | Clc1ccc2c(N3CCNCC3)noc2c1 | 12.5 (≈ 52.6 µM) | selectivity ratio [2]: 8.29; inhibition at 72 h, 50 ug/mL [3]: 24.1%; IC50 (RAW264.7): 104 µg/mL (≈ 436 µM)
25 | CS(=O)(=O)N1CCN(c2noc3c(Cl)cccc23)CC1 | 25 (≈ 79.2 µM) | –
26 | O=S(=O)(c1ccc(Br)cc1)N1CCN(c2noc3cccc(Cl)c23)CC1 | 50 (≈ 109 µM) | –
27 | O=S(=O)(c1ccccc1)N1CCN(c2noc3cc(Cl)ccc23)CC1 | 25 (≈ 66.2 µM) | –
28 | O=S(=O)(c1ccc(OC(F)(F)F)cc1)N1CCN(c2noc3c(Cl)cccc23)CC1 | > 50 | –
29 | O=[N+]([O-])c1ccc(S(=O)(=O)N2CCN(c3noc4cc(Cl)ccc34)CC2)cc1 | 25 (≈ 59.1 µM) | –
30 | NNC(=O)c1ccncc1 [ISONIAZID] | 0.36 (≈ 2.63 µM) | –
